Assay results taken from ChEMBL document CHEMBL1124639, “Synthesis and in vitro pharmacology of arpromidine and related phenyl(pyridylalkyl)guanidines, a potential new class of positive inotropic drugs” (J Med Chem, 1989).

Assays:
[1] = target: Histamine H2 receptor (Cavia porcellus) (UniProt P47747); assay: Agonistic activity relative to histamine on electrically stimulated papillary muscle of guinea pig; format: functional, tissue-based; settings: Muscle tissue
Summary of the method: (§1)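 Isolated right-ventricular papillary muscle from guinea pig, electrically paced at 1 Hz with 1 ms pulses, in Krebs-Henseleit solution gassed with O2/CO2 95:5 at 32.5 °C. Compounds were tested as hydrohalide salts. Cumulative concentration-response curves of contractile force were run against histamine as the standard agonist. […] relative potency were taken from pD2, with histamine maximum = 1.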

Cavia porcellus [2] = species on record: Cavia porcellus; assay: Increase in heart rate with maximal inotropic response in isolated perfused guinea pig heart; format: functional
Summary of the method: (§2)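 Langendorff-perfused isolated guinea pig heart. Compounds were given as a bolus injected into the perfusion stream, with impromidine as reference. Net increases in LV dp/dtmax, heart rate and coronary flow were expressed against impromidine = 100% in a control group (n = 6 each). Relative potency was taken from molar ED50 ratios versus impromidine = 100%.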

Cavia porcellus [3] = species on record: Cavia porcellus; assay: Increase in coronary flow with maximal inotropic response in isolated perfused guinea pig heart; format: functional; parameters: unit not given beside the values; summary of the method: as §2
[4] = target: Histamine H2 receptor (Cavia porcellus) (UniProt P47747); assay: Potency relative to histamine calculated from mean pD2 value in guinea pig right atrium.; format: functional, tissue-based; settings: Cardiac atrium
Summary of the method: (§3)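 Spontaneously beating isolated guinea pig right atrium with a positive chronotropic read-out. Cumulative concentration-response curves were run against histamine dihydrochloride as the standard. Incubation after each concentration was usually 25 min, adjusted until equilibrium. H2 selectivity was checked with cimetidine (10 µM and 1 µM) and metoprolol (1 µM). Potency relative to histamine = 1 was calculated from mean pD2 values.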

[5] = target: Histamine H2 receptor (Cavia porcellus) (UniProt P47747); assay: Histamine H2 receptor agonism relative to histamine on isolated guinea pig right atrium; format: functional, tissue-based; settings: Cardiac atrium; summary of the method: as §3
[6] = target: Histamine H2 receptor (Cavia porcellus) (UniProt P47747); assay: Intrinsic activity (as a measure of agonism) on electrically stimulated papillary muscle of guinea pig; format: functional, tissue-based; settings: Muscle tissue; summary of the method: as §1
Histamine H1 receptor = Histamine H1 receptor (Cavia porcellus, UniProt P31389); assay: Antagonist activity at histamine H1 receptor against histamine in isolated ileum of guinea pig.; format: functional, tissue-based; settings: read-out: pA2 (converted)
Chain of Histamine H1 receptor (P31389 whole entry): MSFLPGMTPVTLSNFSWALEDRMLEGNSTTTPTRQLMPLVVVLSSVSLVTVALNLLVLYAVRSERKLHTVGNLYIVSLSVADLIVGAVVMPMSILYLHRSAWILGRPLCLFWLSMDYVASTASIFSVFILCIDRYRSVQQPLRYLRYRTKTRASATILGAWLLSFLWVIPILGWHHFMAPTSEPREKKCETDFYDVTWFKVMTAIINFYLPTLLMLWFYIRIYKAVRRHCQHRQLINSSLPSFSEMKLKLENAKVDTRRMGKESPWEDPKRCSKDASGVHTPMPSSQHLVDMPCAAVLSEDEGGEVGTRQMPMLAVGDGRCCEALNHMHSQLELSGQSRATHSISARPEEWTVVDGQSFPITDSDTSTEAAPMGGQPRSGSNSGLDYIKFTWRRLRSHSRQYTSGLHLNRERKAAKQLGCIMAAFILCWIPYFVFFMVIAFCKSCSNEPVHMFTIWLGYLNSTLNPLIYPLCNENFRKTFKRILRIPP
Summary of the method: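 Isolated guinea pig ileum contracted by histamine, with histamine dihydrochloride as the standard agonist in cumulative dose-response curves. pA2 was derived. For compounds that depressed the histamine maximum at 10 µM, -log KB was taken at 3 µM antagonist from log(DR-1) = log[ant.] - log KB.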

Cavia porcellus [7] = species on record: Cavia porcellus; assay: Chronotropic effect assessed from maximal increase in delta LV (dp/dtmax) in isolated perfused guinea pig heart; format: functional; settings: in the assay text read “Inotropic effect” for “Chronotropic effect”; summary of the method: as §2
[8] = target: Histamine H2 receptor (Cavia porcellus) (UniProt P47747); assay: Histamine H2 receptor agonistic activity (as a measure of agonism) at the isolated right atrium of guinea pig, activity relative to histamine.; format: functional, tissue-based; settings: Cardiac atrium; summary of the method: as §3
Cavia porcellus [9] = species on record: Cavia porcellus; assay: Relative potency with impromidine (100%) in isolated perfused guinea pig heart; format: functional; summary of the method: as §2

Chain of Histamine H2 receptor (Cavia porcellus) (P47747 whole entry, the tested form may be a part): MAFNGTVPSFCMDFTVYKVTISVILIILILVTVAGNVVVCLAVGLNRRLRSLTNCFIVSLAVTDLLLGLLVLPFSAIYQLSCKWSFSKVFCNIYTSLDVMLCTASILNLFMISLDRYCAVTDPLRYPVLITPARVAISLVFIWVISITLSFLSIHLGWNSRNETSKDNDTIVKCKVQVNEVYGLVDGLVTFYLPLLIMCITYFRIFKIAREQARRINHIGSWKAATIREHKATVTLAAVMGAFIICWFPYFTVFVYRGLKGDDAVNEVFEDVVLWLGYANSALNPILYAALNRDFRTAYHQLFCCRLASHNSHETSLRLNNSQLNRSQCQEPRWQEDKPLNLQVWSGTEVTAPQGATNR

- pD2 [1]: 7.37
- Relative potency [4]: 24.5
- pD2 [5]: 7.39
- Intrinsic activity [6]: 0.7
- Kb (Histamine H1 receptor): 97.7 nM
- Intrinsic activity [8]: 1
SMILES: N=C(NCCCc1c[nH]cn1)NCCC(c1ccccc1)c1ccccn1 (stereo not given)
- Delta heart rate (Cavia porcellus [2]): 70
- Delta coronary flow (Cavia porcellus [3]): 121
- Delta LV (Cavia porcellus [7]): 76
- Relative potency (Cavia porcellus [9]): 63
